Data on 38 compounds can be found in ChEMBL document CHEMBL3612005, “Discovery of N-aryl-naphthylamines as in vitro inhibitors of the interaction between HIV integrase and the cofactor LEDGF/p75” (Eur J Med Chem, 2015).

As usually defined, the inhibition is the drop in the measured response relative to a control, in per cent. By EC50 is commonly meant the midpoint of the concentration-response curve. A word on the IC50: it is the midpoint of a concentration-inhibition curve. By CC50 is commonly meant the concentration at which the toxic effect on the cells reaches its halfway point.

Active and inactive are the calls of the source. The rule behind the calls is not given here.

Series [1] concerns the target Human immunodeficiency virus type 1 integrase (Human immunodeficiency virus 1) (UniProt Q7ZJM1). Description: Binding affinity to His6-tagged recombinant HIV1 Integrase assessed as inhibition of protein interaction with 3xFLAG-tagged LEDGF/p75 at 100 uM preincubated for 30 mins followed by 3xFLAG-tagged LEDGF/p75 addition measured after 60 mins by AlphaScreen assay relative to control. An outline of the steps: (§1)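 His6-integrase (300 nM final) preincubated with compound 30 min at 4 °C, then FLAG-LEDGF/p75 (300 nM final) added for 60 min at 4 °C; Ni-chelate donor and anti-FLAG acceptor beads (20 µg/mL each) added, 1 h at 30 °C, light-protected. Buffer: 25 mM Tris-HCl pH 7.4, 150 mM NaCl, 1 mM MgCl2, 0.01% Tween-20, 0.1% BSA. Single-point screen at 100 µM; IC50 determined where inhibition exceeded 50%.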
Background: Bead proximity is the source of the signal in Alpha formats.

For series [2], the system named is Human immunodeficiency virus 1. Description: Antiviral activity against HIV1 3B infected in human MT4 cells assessed as protection against virus-induced cytopathic effect by MTT assay. The settings on record: Human immunodeficiency virus 1, 3B. The class given is functional, organism-based. Put shortly:
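MT-4 cells infected with 100–300 CCID50 of HIV-1 IIIB (virus titred in MT-4 cells) with five-fold serial dilutions of compound; protection from viral cytopathic effect read by MTT reduction to formazan, measured spectrophotometrically; EC50 = concentration giving 50% protection.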

Series [3] addresses Human immunodeficiency virus type 1 integrase (Human immunodeficiency virus 1, UniProt Q7ZJM1). Description: Binding affinity to His6-tagged recombinant HIV1 Integrase assessed as inhibition of protein interaction with 3xFLAG-tagged LEDGF/p75 preincubated for 30 mins followed by 3xFLAG-tagged LEDGF/p75 addition measured after 60 mins by AlphaScreen assay. Put shortly: as §1

Series [4] is described as follows: Cytotoxicity against human MT4 cells assessed as reduction in cell viability by MTT assay. Format: cell-based. An outline of the steps: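 Uninfected MT-4 cells exposed to five-fold serial dilutions of compound; viability measured by MTT reduction to formazan, read spectrophotometrically; CC50 = concentration killing 50% of cells.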
Series [5] is filed under the species Homo sapiens. Description: Inhibition of FLAG-tagged GST (unknown origin) at 100 uM by emission quenching AlphaScreen assay relative to control. An outline of the steps:
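Emission-quench counter-screen: FLAG-tagged GST (500 nM final) replaces integrase and LEDGF/p75, otherwise run as the AlphaScreen interaction assay (Ni-chelate donor and anti-FLAG acceptor beads, 20 µg/mL each, 1 h at 30 °C; Tris-HCl pH 7.4 buffer). Compound tested at 100 µM; percent inhibition of signal.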

Human immunodeficiency virus type 1 integrase, sequence (Q7ZJM1 whole entry): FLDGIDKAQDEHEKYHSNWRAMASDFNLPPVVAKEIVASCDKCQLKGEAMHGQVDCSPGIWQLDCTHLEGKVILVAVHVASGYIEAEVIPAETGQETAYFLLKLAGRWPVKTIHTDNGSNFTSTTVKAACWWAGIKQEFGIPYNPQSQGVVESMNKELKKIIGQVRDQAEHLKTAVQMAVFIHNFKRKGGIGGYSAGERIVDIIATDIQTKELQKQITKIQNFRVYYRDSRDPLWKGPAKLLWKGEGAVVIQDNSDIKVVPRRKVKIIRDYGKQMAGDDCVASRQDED
Human immunodeficiency virus type 1 integrase (Human immunodeficiency virus 1), sequence (Q7ZJM1 as listed by the source): as the sequence (Q7ZJM1 whole entry) above

For `COc1c(Nc2ccccc2)ccc2ccccc12`, in series [1], the inhibition result is “inactive”.
As to `COC(=O)c1ccc(Cn2ccc(=O)c3ccccc32)cc1`, the inhibition in series [1] came to 25%.
Consider `COc1ccc(I)cc1Nc1ccc(OC)c2ccccc12`, for which the EC50 in series [2] is more than 12.5 µM. Besides, the IC50 in series [3] was 28.9 µM. For the same compound, in series [1], the inhibition is 61%. Also, the CC50 in series [4] turned out to be 12.5 µM.
Turning to `COC(=O)c1ccccc1Nc1c(O)ccc2ccccc12`, in series [1], the inhibition came out at 28%.
Regarding `COc1c(Nc2ccc(C(=O)O)cc2)ccc2ccccc12`, in series [1], the inhibition result is “inactive”.
`COc1c(Nc2ccc(I)cc2)ccc2ccccc12`: the inhibition entry in series [1] is “inactive”.
The same measure, in the same setting: under `O=C(O)c1ccc(Cn2cc(C(=O)O)c(=O)c3ccccc32)cc1` stands 16%.
The compound `COC(=O)c1cc(Nc2ccc(OC)c3ccccc23)ccc1OC` gave an inhibition in series [5] of 92%. The inhibition result in series [1] was “inactive”.
For `COC(=O)c1ccc(Nc2ccc(OC)c3ccccc23)cc1`, in series [3], the IC50 turned out to be 34.8 µM. Also, in series [5], the inhibition result was “inactive”. For the same compound, the inhibition in series [1] came out at 59%.
For `COc1ccc(Nc2ccccc2)c2ccccc12`, in series [1], the inhibition entry is “inactive”.
Regarding `COC(=O)c1ccc(Nc2ccc(O)c3ccccc23)cc1`, the inhibition in series [1] was found to be 49%.
`COc1ccc(Nc2ccc(OC)c3ccccc23)cc1`: in series [1], the inhibition is 57%.
Take `COC(=O)c1ccc(Cn2cc(C(C)=O)c(=O)c3ccccc32)cc1`: the inhibition in series [1] turned out to be 46%.
With `COC(=O)c1ccc(Nc2ccc3ccccc3c2OC)cc1`, the inhibition entry in series [1] is “inactive”.
Turning to `O=C(O)c1ccccc1Nc1c(O)ccc2ccccc12`, the inhibition in series [1] turned out to be 56%.
As for `CC(=O)c1cn(Cc2ccc(C(=O)O)cc2)c2ccccc2c1=O`, the inhibition result in series [1] was “inactive”.
Consider `Fc1ccc(Nc2ccc(F)c3ccccc23)cc1`, for which the concentration for a half-maximal effect (EC50) in series [2] is more than 38.4 µM. Besides, the IC50 in series [3] is more than 100 µM. Moreover, in series [1], the inhibition turned out to be 63%. The CC50 in series [4] is 38.4 µM.
For `O=C(O)c1ccc(Nc2cccc3ccccc23)cc1`, the inhibition in series [1] was 39%.
The same measure, in the same setting: then `COc1ccc(Nc2ccc(C(=O)O)cc2)c2ccccc12`, with 33%.
On to `Cc1ccc(-c2c(C(OC(C)(C)C)C(=O)O)ccc3sc(C)cc23)cc1` (stereo not given), for which, in series [2], the EC50 is 0.069 µM. Besides, the half-maximal inhibitory concentration (IC50) in series [3] was 0.046 µM. Further, in series [4], the CC50 was 96 µM.
Take `COc1ccc2ccccc2c1Nc1c(OC)ccc2ccccc12`: the EC50 in series [2] was more than 3.41 µM. In addition, the IC50 in series [3] was found to be 13.8 µM. The results for the inhibition in series [5] and in series [1] were 74% and 100%, respectively. Besides, the CC50 in series [4] stood at 3.41 µM.
With `COc1ccccc1Nc1ccc(OC)c2ccccc12`, the inhibition result in series [1] is “inactive”.
`COc1ccc(S(=O)(=O)c2ccc(OC)c3ccccc23)cc1`: the inhibition entry in series [1] was “inactive”.
On to `CCOC(=O)c1cn(Cc2ccc(C(=O)OC)cc2)c2ccccc2c1=O`, for which, in series [2], the 50% effective concentration (EC50) was more than 5.63 µM. Also, in series [3], the half-maximal inhibitory concentration (IC50) is more than 100 µM. Besides, the inhibition in series [1] was 60%. In series [4], the CC50 worked out at 5.63 µM.
Turning to `COc1ccc(Sc2ccc(OC)c3ccccc23)cc1`, the inhibition result in series [1] was “inactive”.
As for `O=C(O)c1cc(Nc2ccc(O)c3ccccc23)ccc1O`, in series [2], the half-maximal effective concentration (EC50) was more than 126 µM. Moreover, in series [3], the 50% inhibitory concentration (IC50) was found to be 19.1 µM. The inhibition is 52% in series [5] and 88% in series [1]. In addition, the CC50 in series [4] was found to be 126 µM.
Regarding `Oc1ccc(Nc2ccc(O)c3ccccc23)cc1`, the inhibition was 84% in series [5] and 95% in series [1].
Consider `Oc1ccc(Sc2ccc(O)c3ccccc23)cc1`, for which the inhibition in series [1] was found to be 38%.
On the same count and under the same terms, then `COc1ccc(Nc2ccc(OC)c3ccccc23)cc1C(=O)O`, with 41%; and `COC(=O)c1ccc(Nc2ccc3ccccc3c2O)cc1`, with 58%; and `O=C(O)c1ccc(Cn2ccc(=O)c3ccccc32)cc1`, with “inactive”.
The same measure, in the same setting: then `COC(=O)c1ccccc1Nc1c(OC)ccc2ccccc12`, with “inactive”; and `O=S(=O)(c1ccc(O)cc1)c1ccc(O)c2ccccc12`, with 30%; and `Oc1c(Nc2ccccc2)ccc2ccccc12`, with 61%.
As for `O=C(O)c1ccc(Nc2ccc(O)c3ccccc23)cc1`, the concentration for a half-maximal effect (EC50) in series [2] was more than 1.07 µM. In addition, in series [3], the IC50 came out at 2.5 µM. Also, the inhibition in series [5] came to 16%; in series [1] it was 95%. For the same compound, the 50% cytotoxic concentration (CC50) in series [4] was determined as 1.07 µM.
Turning to `O=C(O)c1ccc(Nc2ccc3ccccc3c2O)cc1`, the half-maximal effective concentration (EC50) in series [2] is more than 23.7 µM. The IC50 in series [3] was determined as 70.1 µM. Besides, the inhibition in series [1] turned out to be 66%. For the same compound, the half-maximal cytotoxic concentration (CC50) in series [4] turned out to be 23.7 µM.
With `COC(=O)c1ccc(Nc2cccc3ccccc23)cc1`, the EC50 in series [2] is more than 27.5 µM. Also, in series [1], the inhibition stood at 62%. Also, the CC50 in series [4] is 27.5 µM.
For `CSc1ccc(Nc2ccc(F)c3ccccc23)cc1`, the inhibition entry in series [1] is “inactive”.
